Calls of active or inactive are those of the source. No cut-off for these calls is given here.
Legend:
BT-474 = assay: Cytotoxicity against human BT474 cells assessed as reduction in cell viability after 3 days by CellTiter-Glo assay; type: cell-based; details: BT-474, 72 h
CAL-51 [1] = assay: Cytotoxicity against human CAL51 cells assessed as reduction in cell viability after 3 days by CellTiter-Glo assay; type: functional, cell-based; details: CAL-51, 72 h
[2] = Metabolic stability in rat liver S9 fraction assessed as percent of compound remaining after 60 mins; type: ADME, tissue-based; details: read-out: Stability
[3] = Mean residence time in rat at 2 mg/kg, iv; type: ADME, organism-based; details: in vivo
[4] = Clearance in rat at 2 mg/kg, iv; type: ADME, organism-based; details: in vivo
[5] = Metabolic stability in human liver S9 fraction assessed as percent of compound remaining after 60 mins; type: ADME, tissue-based; details: read-out: Stability
[6] = Clearance in SCID mouse at 10 mg/kg, iv; type: ADME, organism-based; details: in vivo
[7] = Mean residence time in SCID mouse at 10 mg/kg, iv; type: ADME, organism-based; details: in vivo
[8] = Volume of distribution at steady state in rat at 2 mg/kg, iv; type: ADME, organism-based; details: in vivo, read-out: Vdss
Mus musculus = assay: Toxicity in SCID mouse xenografted with human CAL51 cells assessed as loss in body weight at 5 mg/kg, iv administered every 4 days for 16 days relative to control; type: organism-based; details: in vivo
CAL-51 [9] = assay: Antiproliferative activity against human CAL51 cells xenografted in SCID mouse assessed as tumor growth inhibition at 5 mg/kg, iv administered every 4 days for 16 days; type: functional, organism-based
In short: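 Mice bearing tumors of about 125 mm3 randomized (n = 8−10/group) and given compound intravenously at the listed doses and schedules. Tumors measured twice weekly by digital caliper on long and short axes; volume = width² × length/2.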

SMILES | IC50 (BT-474) [nM] | IC50 (CAL-51 [1]) [nM] | remaining at 1 h [2] [%] | other results
CNC(=O)c1ccc(Nc2nc(OC3CCCC3)c3c(-c4ccc5oc(C)nc5c4)c[nH]c3n2)c(OC)c1 | 10000 | 642 | 86 | –
CNC(=O)c1ccc(Nc2nc(OC3CCCC3)c3c(-c4cccc(O)c4)c[nH]c3n2)c(OC)c1 | 10000 | 71 | – | –
CNC(=O)c1ccc(Nc2nc(OC3CCCC3)c3c(-c4cc[nH]n4)c[nH]c3n2)c(OC)c1 | 10000 | 460 | 53 | –
CNC(=O)c1ccc(Nc2nc(OC3CCCC3)c3c(-c4ccc(-c5ccn[nH]5)cc4)c[nH]c3n2)c(OC)c1 | 10000 | 61 | 84 | –
COc1cc(C(=O)NC2COC2)ccc1Nc1nc(OC2CCCC2)c2c(-c3ccc4nc(C)oc4c3)c[nH]c2n1 | 10000 | 123 | 91 | MRT [3]: 4.7 h; clearance [4]: 13 mL/min/kg; remaining at 1 h [5]: 79%; clearance [6]: 14.3 mL/min/kg; MRT [7]: 1.4 h; Vd [8]: 3.7 L/kg
CNC(=O)c1ccc(Nc2nc(OC3COC3)c3c(-c4ccc5nc(C)oc5c4)c[nH]c3n2)c(OC)c1 | 243 | 8 | – | –
CNC(=O)c1ccc(Nc2nc(OC3CCCC3)c3c(-c4ccncc4)c[nH]c3n2)c(OC)c1 | 10000 | 17 | 83 | –
CNC(=O)c1ccc(Nc2nc(OC3CCCC3)c3c(-c4ccc(CO)cc4)c[nH]c3n2)c(OC)c1 | 10000 | 89 | 18 | –
CNC(=O)c1ccc(Nc2nc(O[C@H]3CCOC3)c3c(-c4ccc5nc(C)oc5c4)c[nH]c3n2)c(OC)c1 | 3760 | 17 | 62 | MRT [3]: 1 h; clearance [4]: 27.4 mL/min/kg; remaining at 1 h [5]: 62%; clearance [6]: 19.1 mL/min/kg; MRT [7]: 0.73 h; Vd [8]: 1.6 L/kg
CNC(=O)c1ccc(Nc2nc(OCCO)c3c(-c4ccc5nc(C)oc5c4)c[nH]c3n2)c(OC)c1 | 694 | 56 | – | –
COc1cc(C(=O)N2CCN(C)CC2)ccc1Nc1nc(OC2CCCC2)c2c(-c3ccc4nc(C)oc4c3)c[nH]c2n1 | 3210 | 37 | – | –
CNC(=O)c1ccc(Nc2nc(OC3CCCC3)c3c(-c4cccnc4)c[nH]c3n2)c(OC)c1 | 10000 | 79 | 59 | –
CNC(=O)c1ccc(Nc2nc(OC(C)C)c3c(-c4ccc5nc(C)oc5c4)c[nH]c3n2)c(OC)c1 | 946 | 40 | 69 | MRT [3]: 3.5 h; clearance [4]: 33.9 mL/min/kg; remaining at 1 h [5]: 78%; clearance [6]: 7.71 mL/min/kg; MRT [7]: 4.8 h; Vd [8]: 7.2 L/kg
CNC(=O)c1ccc(Nc2nc(O[C@H]3CC[C@@](C)(O)CC3)c3c(-c4ccc5nc(C)oc5c4)c[nH]c3n2)c(OC)c1 | 10000 | 8 | 76 | MRT [3]: 2.9 h; clearance [4]: 17.6 mL/min/kg; remaining at 1 h [5]: 65%; clearance [6]: 52.2 mL/min/kg; MRT [7]: 1 h; Vd [8]: 2.9 L/kg
CNC(=O)c1ccc(Nc2nc(OC3CCCC3)c3c(-c4ccc(-c5nnc[nH]5)cc4)c[nH]c3n2)c(OC)c1 | 4860 | 77 | 84 | –
CNC(=O)c1ccc(Nc2nc(O[C@H]3CC[C@](C)(O)CC3)c3c(-c4ccc5nc(C)oc5c4)c[nH]c3n2)c(OC)c1 | 893 | 15 | – | –
CNC(=O)c1ccc(Nc2nc(O)c3c(-c4ccc5nc(C)oc5c4)c[nH]c3n2)c(OC)c1 | 10000 | 10000 | – | –
COc1cc(C(=O)N(C)C)ccc1Nc1nc(OC2CCCC2)c2c(-c3ccc4nc(C)oc4c3)c[nH]c2n1 | 8310 | 113 | – | –

SMILES | IC50 (BT-474) [nM] | IC50 (CAL-51 [1]) [nM] | remaining at 1 h [2] [%] | other results
CC(=O)O[C@@]12CO[C@@H]1C[C@H](O)[C@@]1(C)C(=O)[C@H](O)C3=C(C)[C@@H](OC(=O)[C@H](O)[C@@H](NC(=O)OC(C)(C)C)c4ccccc4)C[C@@](O)([C@@H](OC(=O)c4ccccc4)[C@H]21)C3(C)C [DOCETAXEL ANHYDROUS] | – | – | – | Activity (Mus musculus): 20%; TGI (CAL-51 [9]): Active
CNC(=O)c1ccc(Nc2nc(OC3CCC3)c3c(-c4ccc5nc(C)oc5c4)c[nH]c3n2)c(OC)c1 | 10000 | 47 | – | –
COc1cc(C(=O)NC(C)(C)CO)ccc1Nc1nc(OC2CCCC2)c2c(-c3ccc4nc(C)oc4c3)c[nH]c2n1 | 6090 | 109 | – | –
CNC(=O)c1ccc(Nc2nc(OC3CCCC3)c3c(-c4ccc(-c5ncc[nH]5)cc4)c[nH]c3n2)c(OC)c1 | 1730 | 8 | 64 | –
CNC(=O)c1ccc(Nc2nc(OC3CCCC3)c3c(-c4ccc(O)cc4)c[nH]c3n2)c(OC)c1 | 3320 | 13 | 1 | –
CNC(=O)c1ccc(Nc2nc(OC3CCOCC3)c3c(-c4ccc5nc(C)oc5c4)c[nH]c3n2)c(OC)c1 | 10000 | 20 | 75 | MRT [3]: 2.9 h; clearance [4]: 22.6 mL/min/kg; remaining at 1 h [5]: 70%; clearance [6]: 67.6 mL/min/kg; MRT [7]: 1.8 h; Vd [8]: 3.8 L/kg
COc1ccccc1Nc1nc(OC2CCCC2)c2c(-c3ccc4nc(C)oc4c3)c[nH]c2n1 | 10000 | 771 | – | –
CNC(=O)c1ccc(Nc2nc(OC3CCCC3)c3c(-c4ccc5cn[nH]c5c4)c[nH]c3n2)c(OC)c1 | 10000 | 338 | 85 | –
CNC(=O)c1ccc(Nc2nc(OC3CCCC3)c3c(-c4ccc(OC)cc4)c[nH]c3n2)c(OC)c1 | 10000 | 491 | 76 | –
COc1cc(C(=O)N2CCOCC2)ccc1Nc1nc(OC2CCCC2)c2c(-c3ccc4nc(C)oc4c3)c[nH]c2n1 | 6390 | 351 | – | –
CNC(=O)c1ccc(Nc2nc(OC3CCCC3)c3c(-c4cccc(CO)c4)c[nH]c3n2)c(OC)c1 | 9990 | 30 | 54 | –
CNC(=O)c1ccc(Nc2nc(OC3CCCC3)c3c(-c4cn[nH]c4)c[nH]c3n2)c(OC)c1 | 8120 | 9 | 36 | –
CNC(=O)c1ccc(Nc2nc(OC3CCCC3)c3c(-c4ccc5nc(C)oc5c4)c[nH]c3n2)c(C)c1 | 9610 | 349 | – | –
CNC(=O)c1ccc(Nc2nc(OC3CCCC3)c3c(-c4ccc5nc[nH]c5c4)c[nH]c3n2)c(OC)c1 | 158 | 17 | 46 | –
CNC(=O)c1ccc(Nc2nc(OC3CCCC3)c3c(-c4ccccc4)c[nH]c3n2)c(OC)c1 | 10000 | 496 | 86 | –
CNC(=O)c1ccc(Nc2nc(OCCOC)c3c(-c4ccc5nc(C)oc5c4)c[nH]c3n2)c(OC)c1 | 3760 | 147 | – | –
COc1cc(C(=O)NCC(C)(C)O)ccc1Nc1nc(OC2CCCC2)c2c(-c3ccc4nc(C)oc4c3)c[nH]c2n1 | 10000 | 61 | – | –

— ChEMBL document CHEMBL4028873, “The Discovery of a Dual TTK Protein Kinase/CDC2-Like Kinase (CLK2) Inhibitor for the Treatment of Triple Negative Breast Cancer Initiated from a Phenotypic Screen” (J Med Chem, 2017)
